Source: ChEMBL document CHEMBL5029146, “Single Diastereomers of the Clinical Anticancer ProTide Agents NUC-1031 and NUC-3373 Preferentially Target Cancer Stem Cells In Vitro” (J Med Chem, 2021)
The source made the active and inactive calls. No cut-off for these calls is given here.

Experiments:
[1] = system: KG-1a; assay: Cytotoxicity against human KG-1a cells assessed as cell death incubated for 72 hrs by flow cytometry based Annexin V/7-AAD assay; type: functional
Method in brief: (§1)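 Cell suspensions from confluent flasks (10^5 cells per well) exposed 72 h at 37°C, humidified 5% CO2, to compound over experimentally set concentration ranges, with drug-free controls. Cells harvested by centrifugation, Annexin V/7-AAD flow cytometry. Triplicate experiments; LC50 by non-linear regression of sigmoidal dose-response curves, mean ± SEM.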

[2] = system: HT-29; assay: Cytotoxicity against human HT-29 cells assessed as cell death incubated for 72 hrs by flow cytometry based Annexin V/7-AAD assay; type: functional; details: read-out: LC50 (the source's name); method in brief: as §1
[3] = system: LNCaP; assay: Cytotoxicity against human LNCaP cells assessed as cell death incubated for 72 hrs by flow cytometry based Annexin V/7-AAD assay; type: functional; details: read-out: LC50 (the source's name); method in brief: as §1
[4] = system: BXPC-3; assay: Cytotoxicity against human BXPC-3 cells assessed as cell death incubated for 72 hrs by MTS assay; type: functional; details: read-out: LC50 (the source's name)
Method in brief: (§2)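 Contracted MTS viability test (BxPC-3, MIA PaCa-2, HT-29, SW620), cells plated the day before dosing. 72 h exposure to 9 serial 3.16-fold dilutions, highest 198 μM, then MTS for 4 h at 37°C and absorbance read. Run in duplicate; LC50 (concentration giving 50% cell death) taken from curve fit as mean.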

[5] = system: MIA PaCa-2; assay: Cytotoxicity against human MIA PaCa-2 cells assessed as cell death incubated for 72 hrs by MTS assay; type: functional; details: read-out: LC50 (the source's name); method in brief: as §2
[6] = system: KG-1a; assay: Cytotoxicity against human KG-1a cells assessed as reduction in leukemic stem cells fraction >= 0.25 uM measured after 48 hrs by FACS assay; type: functional, cell-based; details: dose microM >=0.25, time 48.0 hrs
[7] = Prodrug activation assessed as carboxypeptidase Y-mediated metabolite A release measured upto 120 mins by NMR analysis; type: ADME; details: saccharomyces cerevisiae, 2 h
Method in brief: (§3)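 ProTide (3.5 mg) in acetone-d6 with Trizma buffer pH 7.6. Control 31P NMR taken, then carboxypeptidase Y (0.1 mg in Trizma) added. 31P NMR spectra (202 MHz, 25°C) collected with 64 scans every 7 min. Parent and metabolite A/C fractions followed by peak integration over time.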

[8] = Prodrug activation assessed as carboxypeptidase Y-mediated metabolite C release measured upto 120 mins by NMR analysis; type: ADME; details: saccharomyces cerevisiae, 2 h; method in brief: as §3
[9] = system: MDA-MB-231; assay: Cytotoxicity against human MDA-MB-231 cells incubated for 72 hrs by flow cytometry using Annexin V/7-AAD assay; type: functional; details: read-out: LC50 (the source's name); method in brief: as §1
[10] = system: HCT-116; assay: Cytotoxicity against human HCT-116 cells assessed as cell death incubated for 72 hrs by flow cytometry based Annexin V/7-AAD assay; type: functional; details: read-out: LC50 (the source's name); method in brief: as §1
[11] = system: SW-620; assay: Cytotoxicity against human SW-620 cells assessed as cell death incubated for 72 hrs by MTS assay; type: functional; details: read-out: LC50 (the source's name); method in brief: as §2
[12] = Stability in human plasma assessed as half life; type: ADME, cell-free; details: time <=24 hrs
[13] = Metabolic stability in cryopreserved human hepatocytes assessed as half life at 1 uM for 60 mins by HPLC-MS/MS analysis; type: ADME, cell-based, Hepatocyte; details: for t1/2: hepatocytes, 1 h, 1 µM
Method in brief: (§4)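 Pooled cryopreserved human hepatocytes thawed, washed and resuspended in Krebs-Henseleit buffer pH 7.3. Compound at 1 μM final, incubated 0 and 60 min at 37°C/5% CO2. Quenched with acetonitrile, centrifuged; supernatant analysed by HPLC-MS/MS.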

[14] = Metabolic stability in cryopreserved human hepatocytes assessed as parent compound remaining at 1 uM for 60 mins by HPLC-MS/MS analysis; type: ADME, cell-based, Hepatocyte; method in brief: as §4
[15] = system: KG-1a; assay: Potency index, ratio of FUDR LC50 to test compound LC50 for human KG-1a cells incubated for 72 hrs by flow cytometry using Annexin V/7-AAD assay; type: functional
Method in brief: (§5)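 Annexin V/7-AAD flow cytometry after 72 h exposure at 37°C, 5% CO2, drug-free controls included, triplicate. LC50 by non-linear regression. Index is reference nucleoside LC50 (5-FU for HT-29, FUDR for KG1a) divided by test compound LC50.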

[16] = system: KG-1a; assay: Cytotoxicity against human KG-1a cells assessed as reduction in leukemic stem cells fraction at >= 0.07 uM after 48 hrs by FACS assay; type: functional, cell-based; details: dose microM >=0.07, time 48.0 hrs
Method in brief: (§6)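 KG1a AML cells were kept in RPMI with 20% foetal calf serum and penicillin/streptomycin, then exposed to a wide concentration range of each nucleoside or ProTide. Cells were stained with anti-CD34 (FITC) and anti-CD38 (PE) and read by flow cytometry. The CD34⁺/CD38⁻ stem-cell subset was expressed as a percentage of viable cells. Results are the mean ±SEM of five independent experiments.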

[17] = system: HT-29; assay: Potency index, ratio of 5-FU LC50 to test compound LC50 for human HT-29 cells for 72 hrs by flow cytometry using Annexin V/7-AAD assay; type: functional; method in brief: as §5
[18] = Prodrug activation assessed as carboxypeptidase Y-mediated metabolite A release measured within 10 mins by NMR analysis; type: ADME; details: saccharomyces cerevisiae; method in brief: as §3
[19] = system: SW-620; assay: Potency index, ratio of 5-FU LC50 to test compound LC50 for human SW-620 cells incubated for 72 hrs by MTS assay; type: functional
Method in brief: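 SW620 MTS assay: 72 h exposure to 9 serial 3.16-fold dilutions from 198 μM, MTS 4 h at 37°C, absorbance read, duplicate. LC50 from curve fit; index is 5-FU LC50 divided by test compound LC50.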

[20] = Prodrug activation assessed as carboxypeptidase Y-mediated metabolism by measuring compound remaining within 10 mins by NMR analysis; type: ADME; details: saccharomyces cerevisiae; method in brief: as §3
[21] = system: KG-1a; assay: Cytotoxicity against human KG-1a cells assessed as reduction in leukemic stem cells fraction up to 5 uM measured after 48 hrs by FACS assay; type: functional, cell-based; details: dose microM <=5, time 48.0 hrs
[22] = system: KG-1a; assay: Cytotoxicity against human KG-1a cells assessed as viable cells at 0.25 uM for 48 hrs by FITC-PE analysis (reference value: 3.9 to 4%); type: functional; method in brief: as §6
[23] = system: KG-1a; assay: Cytotoxicity against human KG-1a cells assessed as viable cells at 0.5 uM for 48 hrs by FITC-PE analysis (reference value: 3.9%); type: functional; method in brief: as §6
[24] = Drug uptake in human KG-1a cell leukemic stem cells fraction assessed as intracellular accumulation at 1 uM treated for 1 hr by mass spectrometry analysis; type: ADME
Method in brief: (§7)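 KG1a cells (5×10^6, DMEM + 10% FCS) exposed to 1 μM compound for 1 h, harvested, then FACS-sorted into CD34+/CD38− LSC and CD34+/CD38+ bulk fractions. Pellets lysed; intracellular triphosphate quantified by mass spectrometry against a nucleoside standard curve. Five independent experiments in triplicate, mean ± SEM.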

[25] = Drug uptake in human KG-1a cell bulk tumor fraction assessed as intracellular accumulation at 1 uM treated for 1 hr by mass spectrometry analysis; type: ADME; method in brief: as §7
[26] = system: KG-1a; assay: Cytotoxicity against human KG-1a cells assessed as viable cells at 1 uM for 48 hrs by FITC-PE analysis (reference value: 3.9 to 4%); type: functional; method in brief: as §6
[27] = system: KG-1a; assay: Cytotoxicity against human KG-1a cells assessed as reduction in leukemic stem cells fraction up to 2.5 uM measured after 48 hrs by FACS assay; type: functional, cell-based; details: dose microM <=2.5, time 48.0 hrs; method in brief: as §6

C[C@H](N[P@@](=O)(OC[C@H]1O[C@@H](n2ccc(N)nc2=O)C(F)(F)[C@@H]1O)Oc1ccccc1)C(=O)OCc1ccccc1
LC50 [1]: 0.25 µM
CC50 ([2]; Homo sapiens, HT-29, 72 h): 1000 nM
CC50 [3]: 3400 nM
CC50 [4]: 1290 nM
CC50 [5]: 190 nM
Activity [6]: Active
Drug metabolism [7]: Metabolite_Notdetected
Drug metabolism [8]: Metabolite_Detected

C[C@H](N[P@](=O)(OC[C@H]1O[C@@H](n2ccc(N)nc2=O)C(F)(F)[C@@H]1O)Oc1ccccc1)C(=O)OCc1ccccc1
LC50 [1]: 0.31 µM
CC50 ([2]; Homo sapiens, HT-29, 72 h): 1500 nM
CC50 [3]: 2600 nM
CC50 [4]: 2440 nM
CC50 [5]: 30 nM
Activity [6]: Active

C[C@H](NP(=O)(OC[C@H]1O[C@@H](n2cc(F)c(=O)[nH]c2=O)C[C@@H]1O)Oc1cccc2ccccc12)C(=O)OCc1ccccc1 (stereo in doubt; form 1) [FOSIFLOXURIDINE NAFALBENAMIDE]
LC50 ([1]; 72 h): 0.053 µM
CC50 ([9]; Homo sapiens, MDA-MB-231, 72 h): 2.8 µM
CC50 ([10]; Homo sapiens, HCT-116, 72 h): 3.1 µM
CC50 ([2]; Homo sapiens, HT-29, 72 h): 1700 nM
CC50 ([11]; Homo sapiens, SW-620, 72 h): 1840 nM
half-life [12]: 582 min
half-life at 1 µM ([13]; cryopreserved hepatocytes): 34 min
remaining at 1 h, 1 µM ([14]; cryopreserved hepatocytes, read-out: Stability): 30%
RatioLC50 [15]: 23

C[C@H](NP(=O)(OC[C@H]1O[C@@H](n2cc(F)c(=O)[nH]c2=O)C[C@@H]1O)Oc1cccc2ccccc12)C(=O)OCc1ccccc1 (stereo in doubt; form 2)
Activity [16]: Active

C[C@H](NP(=O)(OC[C@H]1O[C@@H](n2cc(F)c(=O)[nH]c2=O)C[C@@H]1O)Oc1cccc2ccccc12)C(=O)OCc1ccccc1 (stereo in doubt; form 2) [FOSIFLOXURIDINE NAFALBENAMIDE]
RatioLC50 [17]: 13
LC50 ([1]; 72 h): 0.052 µM
CC50 ([9]; 72 h): 3.6 µM
CC50 ([10]; 72 h): 4.3 µM
CC50 ([2]; 72 h): 2100 nM
CC50 ([11]; 72 h): 2370 nM
t1/2 [13]: 53 min
Stability ([14]; hepatocytes, 1 h, 1 µM): 40%
Drug metabolism [18]: Metabolite_Detected

C[C@H](NP(=O)(OC[C@H]1O[C@@H](n2cc(F)c(=O)[nH]c2=O)C[C@@H]1O)Oc1cccc2ccccc12)C(=O)OCc1ccccc1 (stereo in doubt; form 3)
Activity [16]: Active

C[C@H](NP(=O)(OC[C@H]1O[C@@H](n2cc(F)c(=O)[nH]c2=O)C[C@@H]1O)Oc1cccc2ccccc12)C(=O)OCc1ccccc1 (stereo in doubt; form 3) [FOSIFLOXURIDINE NAFALBENAMIDE]
LC50 ([1]; 72 h): 0.055 µM
CC50 ([9]; 72 h): 2.5 µM
CC50 ([10]; 72 h): 2.6 µM
CC50 ([2]; 72 h): 1500 nM
CC50 ([11]; 72 h): 1460 nM
RatioLC50 [19]: 4
t1/2 [13]: 47 min
Activity [20]: 28%

O=c1[nH]cc(F)c(=O)[nH]1 [FLUOROURACIL]
LC50 [1]: 1.4 µM
CC50 ([9]; Homo sapiens, MDA-MB-231, 72 h): 12.6 µM
CC50 ([10]; Homo sapiens, HCT-116, 72 h): 3.7 µM
CC50 ([2]; Homo sapiens, HT-29, 72 h): 5500 nM
CC50 ([11]; Homo sapiens, SW-620, 72 h): 7980 nM
half-life [12]: 8 min
Activity [21]: inactive

C[C@H](NP(=O)(OC[C@H]1O[C@@H](n2ccc(N)nc2=O)C(F)(F)[C@@H]1O)Oc1ccccc1)C(=O)OCc1ccccc1 (some centres undefined) [FOSGEMCITABINE PALABENAMIDE]
LC50 [1]: 0.28 µM
CC50 ([2]; Homo sapiens, HT-29, 72 h): 1300 nM
CC50 [3]: 3100 nM
CC50 [4]: 2290 nM
CC50 [5]: 100 nM
half-life [12]: 498 min
Activity [22]: 2.7%
Activity [23]: 2.5%
Drug uptake [24]: Active
Drug uptake [25]: Active
Activity [26]: 1.9%

Nc1ccn([C@@H]2O[C@H](CO)[C@@H](O)C2(F)F)c(=O)n1 [GEMCITABINE]
LC50 [1]: 1.8 µM
CC50 ([2]; Homo sapiens, HT-29, 72 h): 700 nM
CC50 [3]: 2800 nM
CC50 [4]: 740 nM
CC50 [5]: 10 nM
Activity [22]: 4.1%
Activity [23]: 3.9%
Activity [27]: inactive
Activity [26]: 3.8%
